We go through five molecules from article PMC7439261 (ACS Omega, 2020).

Values after ≈ are worked out from the molar mass of the structure shown.

Series [1] in a line: Sulforhodamine cytotoxicity assay, MCF7. The settings on record: human, MCF7 cells. The class given is cell-based. In a few lines: (§1)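 Cells were grown in EMEM with 10% FBS, 2 mM L-glutamine, 20 mM HEPES and antibiotics at 37 °C, 5% CO2. Passages were 4–20 for HeLa, MCF7 and Jurkat, and 2–5 for fibroblasts. Seeding per well for 24 h: HeLa 5×10^3, MCF7 and fibroblast 10^4, Jurkat 5×10^4. Test compound (0–200 mg/L, in DMSO) was added for 48 h. Cells were fixed with cold TCA, stained with 0.2% SRB, solubilised in 10 mM Tris and read at 492 nm. Camptothecin was the positive control. Triplicates, three independent experiments.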

A short description of series [2]: Sulforhodamine cytotoxicity assay, Jurkat. It is filed as cell-based. The settings on record: human, Jurkat cells. In a few lines: as §1
Series [3] in a line: Sulforhodamine cytotoxicity assay, HeLa. It is filed as cell-based. The settings on record: human, HeLa cells. In a few lines: as §1
Series [4] is described as follows: Sulforhodamine cytotoxicity assay, fibroblast. The settings on record: human, fibroblast cells derived from human foreskins. The class given is cell-based. In a few lines:
as §1

Series [5] can be described thus: Sulforhodamine cytotoxicity assay, text summary over four cell lines. It is filed as cell-based. The settings on record: human. In a few lines:
as §1

For another series, the system named is H. pylori ATCC 43504. In words: Broth dilution bioassay MIC/MBC, ATCC 43504. The class given is cell-based. The settings on record: Helicobacter pylori; for MIC: ATCC43504, 48 h; for MBC: ATCC43504, 72 h. In general terms: Dilution methods test growth across graded concentrations, often in twofold steps.
Another series relates to H. pylori ATCC 51932. Briefly: Broth dilution bioassay MIC/MBC, ATCC 51932. It is filed as cell-based. The settings on record: Helicobacter pylori; for MIC: ATCC51932, 48 h; for MBC: ATCC51932, 72 h.
Another series relates to H. pylori OX.22. In words: Broth dilution bioassay MIC/MBC, OX.22. The class given is cell-based. The settings on record: Helicobacter pylori; for MBC: OX.22, 72 h; for MIC: OX.22, 48 h.
In the next series the test system is H. pylori OX.63. Briefly: Broth dilution bioassay MIC/MBC, OX.63. It is filed as cell-based, Helicobacter pylori. The settings on record: for MBC: OX.63, 72 h; for MIC: H. pylori OX.63, broth dilution, 48 h.
The subject of the next series is H. pylori OX.64. In words: Broth dilution bioassay MIC/MBC, OX.64. The settings on record: for MIC: H. pylori OX.64, broth dilution, 48 h; for MBC: OX.64, 72 h. The class given is cell-based, Helicobacter pylori.
A further series has as its system H. pylori OX.67. In words: Broth dilution bioassay MIC/MBC, OX.67. The class given is cell-based, Helicobacter pylori. The settings on record: Helicobacter pylori; for MIC: OX.67, 48 h, H. pylori OX.67, broth dilution, 48 h; for MBC: OX.67, 72 h.
The subject of a further series is H. pylori OX.83. Briefly: Broth dilution bioassay MIC/MBC, OX.83. The class given is cell-based, Helicobacter pylori. The settings on record: Helicobacter pylori; for MIC: OX.83, 48 h, H. pylori OX.83, broth dilution, 48 h; for MBC: OX.83, 72 h.
The test system of series [6] is test strains of H. pylori. In words: Broth dilution bioassay MIC/MBC, text summary over test strains. The class given is cell-based. The settings on record: Helicobacter pylori.
In series [7] the target is H. pylori ATCC 43504 urease (Helicobacter pylori, UniProt P69996). Briefly: Urease inhibition, salicylate-hypochlorite method. The class given is biochemical. In short, it runs like this:
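Crude H. pylori ATCC 43504 urease, 0.25 μg (0.04 U), in EDTA–sodium phosphate buffer pH 7.3, was preincubated with test compound at 37 °C for 90 min at 50 rpm. Urea solution (10 mM, as added) was then incubated for 30 min. Ammonia was measured by the salicylate–nitroprusside/alkaline hypochlorite method at 625 nm. Thiourea was the reference inhibitor. IC50 is molar. Triplicates, three independent experiments.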

Setting [8] is: Helicobacter pylori, OX.64, 48 h.
The mark [9] stands for this setting: Helicobacter pylori, OX.63, 48 h.

H. pylori ATCC 43504 urease, sequence (P69996 whole entry): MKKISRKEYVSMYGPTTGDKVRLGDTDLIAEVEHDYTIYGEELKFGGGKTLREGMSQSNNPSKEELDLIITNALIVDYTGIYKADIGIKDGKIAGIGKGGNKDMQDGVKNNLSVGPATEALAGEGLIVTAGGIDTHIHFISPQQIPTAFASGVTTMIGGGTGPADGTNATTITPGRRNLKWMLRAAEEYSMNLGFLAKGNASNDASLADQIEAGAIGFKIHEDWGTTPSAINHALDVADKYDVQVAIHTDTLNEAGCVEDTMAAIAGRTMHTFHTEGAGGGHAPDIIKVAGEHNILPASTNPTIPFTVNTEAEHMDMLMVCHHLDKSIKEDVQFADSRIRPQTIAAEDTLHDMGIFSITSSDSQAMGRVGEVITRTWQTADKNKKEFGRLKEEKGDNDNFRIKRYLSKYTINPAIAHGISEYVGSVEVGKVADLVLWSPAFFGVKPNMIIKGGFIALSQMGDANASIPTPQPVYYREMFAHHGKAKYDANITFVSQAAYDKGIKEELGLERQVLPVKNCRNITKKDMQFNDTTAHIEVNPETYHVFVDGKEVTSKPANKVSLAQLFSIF
H. pylori ATCC 43504 urease, sequence (P14916 whole entry partner): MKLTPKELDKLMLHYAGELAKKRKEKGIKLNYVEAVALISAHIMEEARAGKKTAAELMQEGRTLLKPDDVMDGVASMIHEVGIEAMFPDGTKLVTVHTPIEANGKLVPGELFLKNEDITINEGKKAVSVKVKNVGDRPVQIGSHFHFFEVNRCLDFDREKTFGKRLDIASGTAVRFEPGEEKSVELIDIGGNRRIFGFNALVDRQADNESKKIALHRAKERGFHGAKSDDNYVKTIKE

For orientation: CC50 means the concentration at which the toxic effect on the cells reaches its halfway point. A high value points to better tolerance by the cells. Turning to `CC[C@@]1(O)C(=O)OCc2c1cc1n(c2=O)Cc2cc3ccccc3nc2-1` [camptothecin, reference compound], the CC50 at 48 h in [1] was 0.005 µg/mL (≈ 0.0144 µM); in [2] it was 0.005 µg/mL (≈ 0.0144 µM); in series [3], 0.89 µg/mL (≈ 2.55 µM); in series [4], 1.57 µg/mL (≈ 4.51 µM); in [5] it was 0.005 to 1.57 µg/mL (≈ 0.0144 to 4.51 µM).
For orientation: MIC means the lowest concentration that inhibits growth of the organism. Low values mean greater potency, high ones weaker potency. For orientation: MBC means the smallest concentration meeting the test's criterion for killing. Higher therefore signals weaker bactericidal potency. With `CC[C@H]1OC(=O)[C@H](C)[C@@H](O[C@H]2C[C@@](C)(OC)[C@@H](O)[C@H](C)O2)[C@H](C)[C@@H](O[C@@H]2O[C@H](C)C[C@H](N(C)C)[C@H]2O)[C@](C)(O)C[C@@H](C)C(=O)[C@H](C)[C@@H](O)[C@]1(C)O` [erythromycin], the MIC in the series on H. pylori ATCC 43504 is 0.063 µg/mL (≈ 0.0858 µM); in the series with H. pylori ATCC 51932, 0.063 µg/mL (≈ 0.0858 µM); with H. pylori OX.64 (setting [8]) it was 16 to 32 µg/mL (≈ 21.8 to 43.6 µM); against H. pylori OX.67, 64 µg/mL (≈ 87.2 µM); in the series on H. pylori OX.83 it was 64 µg/mL (≈ 87.2 µM). Moreover, the MBC against H. pylori ATCC 43504 turned out to be 0.125 µg/mL (≈ 0.17 µM); with H. pylori ATCC 51932 it was 0.125 µg/mL (≈ 0.17 µM); with H. pylori OX.22, 128 µg/mL (≈ 174 µM); against H. pylori OX.63 (Helicobacter pylori), 128 µg/mL (≈ 174 µM); against H. pylori OX.64 (Helicobacter pylori), 128 µg/mL (≈ 174 µM); with H. pylori OX.67 it was 128 µg/mL (≈ 174 µM). The same molecule had a minimal bactericidal concentration (MBC) in the series on H. pylori OX.83 of 128 µg/mL (≈ 174 µM).
Regarding `C[C@H]1COc2c(N3CCN(C)CC3)c(F)cc3c(=O)c(C(=O)O)cn1c23` [levofloxacin], the MIC in the series with H. pylori ATCC 43504 is 0.125 µg/mL (≈ 0.346 µM); in the series on H. pylori ATCC 51932, 0.125 µg/mL (≈ 0.346 µM); with H. pylori OX.22, 0.063 µg/mL (≈ 0.174 µM); against H. pylori OX.63 (setting [9]) it was 0.063 µg/mL (≈ 0.174 µM); in the series on H. pylori OX.64, 32 µg/mL (≈ 88.6 µM); with H. pylori OX.64 (setting [8]), 16 to 32 µg/mL (≈ 44.3 to 88.6 µM). For the same molecule, the MIC in the series with H. pylori OX.67 came to 0.063 µg/mL (≈ 0.174 µM); against H. pylori OX.83 it was 0.75 µg/mL (≈ 2.08 µM); in series [6], 32 µg/mL (≈ 88.6 µM). The MBC amounted to 0.25 µg/mL (≈ 0.692 µM) against H. pylori ATCC 43504; 0.25 µg/mL (≈ 0.692 µM) against H. pylori ATCC 51932; 0.5 µg/mL (≈ 1.38 µM) against H. pylori OX.22; 0.5 µg/mL (≈ 1.38 µM) in the series on H. pylori OX.63 (Helicobacter pylori); 128 µg/mL (≈ 354 µM) against H. pylori OX.64 (Helicobacter pylori); 0.25 µg/mL (≈ 0.692 µM) against H. pylori OX.67. The same molecule came in with an MBC with H. pylori OX.83 of 1.25 µg/mL (≈ 3.46 µM).
On to `Cc1ncc([N+](=O)[O-])n1CCO` [metronidazole], for which the MIC is 32 µg/mL (≈ 187 µM) in the series on H. pylori ATCC 43504; 2 µg/mL (≈ 11.7 µM) in the series on H. pylori ATCC 51932; 32 µg/mL (≈ 187 µM) in the series on H. pylori OX.22; 64 µg/mL (≈ 374 µM) in the series on H. pylori OX.63; 32 to 64 µg/mL (≈ 187 to 374 µM) against H. pylori OX.63 (setting [9]); 32 µg/mL (≈ 187 µM) with H. pylori OX.64. The MIC in the series on H. pylori OX.64 (setting [8]) was 16 to 32 µg/mL (≈ 93.5 to 187 µM); in the series on H. pylori OX.67, 2 µg/mL (≈ 11.7 µM); against H. pylori OX.83, 1 µg/mL (≈ 5.84 µM); in series [6] (48 h), 24 to 64 µg/mL (≈ 140 to 374 µM). Moreover, the MBC is 192 µg/mL (≈ 1120 µM) in the series with H. pylori ATCC 43504; 4 µg/mL (≈ 23.4 µM) in the series on H. pylori ATCC 51932; 256 µg/mL (≈ 1500 µM) in the series on H. pylori OX.22; 256 µg/mL (≈ 1500 µM) against H. pylori OX.63 (Helicobacter pylori); 256 µg/mL (≈ 1500 µM) against H. pylori OX.64 (Helicobacter pylori); 4 µg/mL (≈ 23.4 µM) against H. pylori OX.67. The minimal bactericidal concentration (MBC) in the series with H. pylori OX.83 came out at 2 µg/mL (≈ 11.7 µM).
A word on the IC50: it is the point on the concentration scale where inhibition reaches its midpoint. Consider `NC(N)=S` [thiourea, reference compound], for which the concentration for half-maximal inhibition (IC50) in series [7] (read-out: IC50 (95% CL), urease crude, preincubation 90 min, pH 7.3) was found to be 573 µM. Further, the “slope ± SE” value in series [7] (slope of dose-response curve of percentage of urease inhibition) amounted to 1.79 ± 0.093.
